Results on ten compounds are retold here after PubChem BioAssay AID1040 (The Scripps Research Institute Molecular Screening Center, 2008).

In all, about 200,000 compounds went through this assay and about 2,000 (1%) were called active. What follows is part of a selection rich in actives, with near analogues and random picks from the rest. A number with no mark means an inactive call.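 Rule for the calls: active = inhibition above the campaign mean inhibition of all tested compounds plus 3 SD (cut at about 20% in these data); inactive = the rest.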

For this assay, the target named is Neuropeptide Y receptor type 1 (Homo sapiens) (UniProt P25929). Briefly: blockers of human neuropeptide Y Y1 receptor – cell-based, primary screen (AID 1040).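 Note: 0% = DMSO wells given NPY plus isoproterenol and 100% = isoproterenol alone without NPY.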 To be noted: HEK293-CNG Y1 cells, membrane potential fluorescence; at 3.6 µM; stronger effect = higher value. The essentials: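 Material: HEK293 cells co-expressing NPY Y1 receptor and cyclic-nucleotide gated channel. Timing: compound incubation 1 h at room temperature, readout 45 min post-stimulation. Signal: fluorescence, membrane potential probe.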
Neuropeptide Y receptor type 1 (Homo sapiens), sequence (P25929 whole entry, looked up): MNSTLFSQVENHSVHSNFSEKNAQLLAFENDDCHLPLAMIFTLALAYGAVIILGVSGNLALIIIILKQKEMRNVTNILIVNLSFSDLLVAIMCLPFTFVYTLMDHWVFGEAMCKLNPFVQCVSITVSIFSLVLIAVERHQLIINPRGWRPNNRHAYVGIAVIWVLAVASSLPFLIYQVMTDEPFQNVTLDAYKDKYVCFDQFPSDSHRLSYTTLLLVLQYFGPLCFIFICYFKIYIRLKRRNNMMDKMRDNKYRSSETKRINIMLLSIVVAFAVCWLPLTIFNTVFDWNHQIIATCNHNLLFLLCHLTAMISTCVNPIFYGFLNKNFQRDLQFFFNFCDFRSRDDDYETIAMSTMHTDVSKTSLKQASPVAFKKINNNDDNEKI
Take `N#Cc1ccc(Cn2cc(C(=O)c3ccco3)c3ccccc32)cc1`: the inhibition (in general, the drop in the measured response relative to a control, in per cent) is 21.4% (active).

For the compound `CCOC(=O)c1c(N)n(CCN2CCOCC2)c2nc3ccccc3nc12`, the inhibition was -2.58%.

Regarding `CCOC(=O)c1c(N)n(Cc2ccccc2)c2nc3ccccc3nc12`, the inhibition is 26.8% (active).

With `N=c1ccccn1Cc1ccccc1`, the inhibition is -3.41%.

With `COc1ccc(C(=O)C2CCCN(Cc3ccc(C)s3)C2)cc1OC` (stereo not given), the inhibition is -3.61%.

Consider `COc1cc(Cn2c(N)c(C(=O)NCc3ccco3)c3nc4ccccc4nc32)cc(OC)c1OC`, for which the inhibition is -7.12%.

Turning to `NC(=O)Cn1cc(C(=O)c2ccccc2F)c2ccccc21`, the inhibition is 4.87%.

As for `CC(C)Oc1cccc(C(=O)C2CCCN(C3CCOCC3)C2)c1` (stereo not given), the inhibition is 1.82%.

On to `CCc1nnc(NS(=O)(=O)c2ccc(N=Cc3c(O)n(-c4ccccc4)c(=O)[nH]c3=O)cc2)s1`, for which the inhibition was 12.6%.

For `O=C(CN1CCCC1=O)NCCc1ccccc1`, the inhibition was -2.4%.
